Measured values: ChEMBL document CHEMBL4229342, “Synthesis of novel proxyphylline derivatives with dual Anti-Candida albicans and anticancer activity” (Eur J Med Chem, 2018)
Values after ≈ are worked out from the molar mass of the structure shown.

How the values were obtained:
Candida albicans [1] = experiment: Fungicidal activity against Candida albicans ATCC 90028 assessed as drug level causing 3 fold reduction in bacterial count after 48 hrs at 35 degC; format: functional; settings: ATCC 90028, 48 h
Candida albicans [2] = experiment: Growth inhibition of Candida albicans ATCC 90028 at 1 ug/ml incubated for 4 hrs at 35 degC by broth microdilution method relative to control; format: functional; settings: ATCC 90028, 4 h, read-out: GI
Candida albicans [3] = experiment: Growth inhibition of Candida albicans ATCC 90028 at 0.125 ug/ml incubated for 4 hrs at 35 degC by broth microdilution method relative to control; format: functional; settings: ATCC 90028, 4 h, read-out: GI
Candida albicans [4] = experiment: Growth inhibition of Candida albicans ATCC 90028 at 0.0625 ug/ml incubated for 18 hrs at 35 degC by broth microdilution method relative to control; format: functional; settings: ATCC 90028, 18 h, read-out: GI
Candida albicans [5] = experiment: Growth inhibition of Candida albicans ATCC 90028 at 1 ug/ml incubated for 18 hrs at 35 degC by broth microdilution method relative to control; format: functional; settings: ATCC 90028, 18 h, read-out: GI
CCRF-CEM [6] = experiment: Antiproliferative activity against human CCRF-CEM cells assessed as cell viability at 100 uM after 72 hrs by MTT assay; format: functional; settings: read-out: Activity
How it was run: (§1)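 MTT viability assay in CCRF-CEM and MCF-7 cells after 72 h exposure at 25, 50, 100 and 200 µM. Results are relative to control cells without inhibitor in 0.5% DMSO. Done in triplicate; values are means ± SD of three independent experiments.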

MCF7 [7] = experiment: Antiproliferative activity against human MCF7 cells assessed as cell viability at 200 uM after 72 hrs by MTT assay; format: functional; settings: MCF7, 72 h, read-out: Activity; how it was run: as §1
Candida albicans [8] = experiment: Growth inhibition of Candida albicans ATCC 90028 at 16 ug/ml incubated for 48 hrs at 35 degC by broth microdilution method relative to control; format: functional; settings: ATCC 90028, 48 h, read-out: GI
Candida albicans [9] = experiment: Growth inhibition of Candida albicans ATCC 90028 at 0.125 ug/ml incubated for 18 hrs at 35 degC by broth microdilution method relative to control; format: functional; settings: ATCC 90028, 18 h, read-out: GI
Candida albicans [10] = experiment: Growth inhibition of Candida albicans ATCC 90028 at 8 ug/ml incubated for 18 hrs at 35 degC by broth microdilution method relative to control; format: functional; settings: ATCC 90028, 18 h, read-out: GI
MCF7 [11] = experiment: Antiproliferative activity against human MCF7 cells assessed as cell viability at 25 uM after 72 hrs by MTT assay; format: functional; settings: MCF7, 72 h, read-out: Activity; how it was run: as §1
MCF7 [12] = experiment: Antiproliferative activity against human MCF7 cells assessed as cell viability at 100 uM after 72 hrs by MTT assay; format: functional; settings: MCF7, 72 h, read-out: Activity; how it was run: as §1
Candida albicans [13] = experiment: Growth inhibition of Candida albicans ATCC 90028 at 0.5 ug/ml incubated for 4 hrs at 35 degC by broth microdilution method relative to control; format: functional; settings: ATCC 90028, 4 h, read-out: GI
CCRF-CEM [14] = experiment: Antiproliferative activity against human CCRF-CEM cells assessed as cell viability at 200 uM after 72 hrs by MTT assay; format: functional; settings: read-out: Activity; how it was run: as §1
Candida albicans [15] = experiment: Growth inhibition of Candida albicans ATCC 90028 at 0.0313 ug/ml incubated for 4 hrs at 35 degC by broth microdilution method relative to control; format: functional; settings: ATCC 90028, 4 h, read-out: GI
Vero [16] = experiment: Cytotoxicity in African green monkey Vero cells up to 64 ug/ml incubated for 3 to 18 hrs by XTT assay; format: cell-based; settings: chlorocebus sabaeus
CCRF-CEM [17] = experiment: Antiproliferative activity against human CCRF-CEM cells assessed as cell viability at 25 uM after 72 hrs by MTT assay; format: functional; settings: read-out: Activity; how it was run: as §1
Candida albicans [18] = experiment: Growth inhibition of Candida albicans ATCC 90028 at 16 ug/ml incubated for 18 hrs at 35 degC by broth microdilution method relative to control; format: functional; settings: ATCC 90028, 18 h, read-out: GI
Candida albicans [19] = experiment: Growth inhibition of Candida albicans ATCC 90028 at 8 ug/ml incubated for 48 hrs at 35 degC by broth microdilution method relative to control; format: functional; settings: ATCC 90028, 48 h, read-out: GI
Candida albicans [20] = experiment: Growth inhibition of Candida albicans ATCC 90028 at 0.25 ug/ml incubated for 4 hrs at 35 degC by broth microdilution method relative to control; format: functional; settings: ATCC 90028, 4 h, read-out: GI
Vero [21] = experiment: Cytotoxicity in African green monkey Vero cells incubated for 18 hrs by XTT assay; format: cell-based; settings: Chlorocebus sabaeus
Candida albicans [22] = experiment: Growth inhibition of Candida albicans ATCC 90028 at 0.0625 ug/ml incubated for 4 hrs at 35 degC by broth microdilution method relative to control; format: functional; settings: ATCC 90028, 4 h, read-out: GI
Candida albicans [23] = experiment: Growth inhibition of Candida albicans ATCC 90028 at 0.0313 ug/ml incubated for 18 hrs at 35 degC by broth microdilution method relative to control; format: functional; settings: ATCC 90028, 18 h, read-out: GI
Candida albicans [24] = experiment: Growth inhibition of Candida albicans ATCC 90028 at 2 ug/ml incubated for 18 hrs at 35 degC by broth microdilution method relative to control; format: functional; settings: ATCC 90028, 18 h, read-out: GI
Candida albicans [25] = experiment: Fungicidal activity against Candida albicans ATCC 90028 assessed as log reduction in cell viability at 16 ug/ml after 48 hrs at 35 degC; format: functional
How it was run: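 MFC assay on C. albicans ATCC 90028 following M27-A3, at the molar equivalent of 16 µg/mL. CFU of treated cells were compared with CFU of the untreated inoculum. Activity is given as lg R = lg CFU/mL control − lg CFU/mL treated, and lg R ≥3 was defined as fungicidal. Values are means of two independent experiments.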

CCRF-CEM [26] = experiment: Antiproliferative activity against human CCRF-CEM cells assessed as cell viability at 50 uM after 72 hrs by MTT assay; format: functional; settings: read-out: Activity; how it was run: as §1
Candida albicans [27] = experiment: Growth inhibition of Candida albicans ATCC 90028 at 0.5 ug/ml incubated for 18 hrs at 35 degC by broth microdilution method relative to control; format: functional; settings: ATCC 90028, 18 h, read-out: GI
Candida albicans [28] = experiment: Growth inhibition of Candida albicans ATCC 90028 at 2 ug/ml incubated for 4 hrs at 35 degC by broth microdilution method relative to control; format: functional; settings: ATCC 90028, 4 h, read-out: GI
Candida albicans [29] = experiment: Growth inhibition of Candida albicans ATCC 90028 at 4 ug/ml incubated for 18 hrs at 35 degC by broth microdilution method relative to control; format: functional; settings: ATCC 90028, 18 h, read-out: GI
MCF7 [30] = experiment: Antiproliferative activity against human MCF7 cells assessed as cell viability at 50 uM after 72 hrs by MTT assay; format: functional; settings: MCF7, 72 h, read-out: Activity; how it was run: as §1
Candida albicans [31] = experiment: Growth inhibition of Candida albicans ATCC 90028 at 8 ug/ml incubated for 4 hrs at 35 degC by broth microdilution method relative to control; format: functional; settings: ATCC 90028, 4 h, read-out: GI
Candida albicans [32] = experiment: Growth inhibition of Candida albicans ATCC 90028 at 0.25 ug/ml incubated for 18 hrs at 35 degC by broth microdilution method relative to control; format: functional; settings: ATCC 90028, 18 h, read-out: GI

## CC(Cn1cnc2c1c(=O)n(C)c(=O)n2C)OC(=O)N1c2ccccc2C=Cc2ccccc21 (configuration not stated)
Candida albicans [1]
  MFC: 35 µM (≈ 16 µg/mL)
Candida albicans [2]
  inhibition of growth at 1 µg/mL: 99.3%
Candida albicans [3]
  inhibition of growth at 0.125 µg/mL: 99.7%
Candida albicans [4]
  inhibition of growth at 0.0625 µg/mL: 99.9%
Candida albicans [5]
  inhibition of growth at 1 µg/mL: 100%
CCRF-CEM [6]
  viability at 100 µM: 23.9%
MCF7 [7]
  viability at 200 µM: 76.5%
Candida albicans [8]
  inhibition of growth at 16 µg/mL: 100%
Candida albicans [9]
  inhibition of growth at 0.125 µg/mL: 100%
Candida albicans [10]
  inhibition of growth at 8 µg/mL: 99.8%
MCF7 [11]
  viability at 25 µM: 93.4%
MCF7 [12]
  viability at 100 µM: 82.5%
Candida albicans [13]
  inhibition of growth at 0.5 µg/mL: 99.2%
CCRF-CEM [14]
  viability at 200 µM: 23.4%
Candida albicans [15]
  inhibition of growth at 0.0313 µg/mL: 99.1%
Vero [16]
  Activity: Non-Toxic
CCRF-CEM [17]
  viability at 25 µM: 52.4%
Candida albicans [18]
  inhibition of growth at 16 µg/mL: 100%
Candida albicans [19]
  inhibition of growth at 8 µg/mL: 99.2%
Candida albicans [20]
  inhibition of growth at 0.25 µg/mL: 99.2%
Vero [21]
  IC50: ≥ 280 µM
Candida albicans [22]
  inhibition of growth at 0.0625 µg/mL: 99.3%
Candida albicans [23]
  inhibition of growth at 0.0313 µg/mL: 99.8%
Candida albicans [24]
  inhibition of growth at 2 µg/mL: 99.8%
Candida albicans [25]
  log(activity): 8
CCRF-CEM [26]
  viability at 50 µM: 39.3%
Candida albicans [27]
  inhibition of growth at 0.5 µg/mL: 99.7%
Candida albicans [28]
  inhibition of growth at 2 µg/mL: 99.4%
Candida albicans [29]
  inhibition of growth at 4 µg/mL: 100%
MCF7 [30]
  viability at 50 µM: 98.8%
Candida albicans [31]
  inhibition of growth at 8 µg/mL: 99.2%
Candida albicans [32]
  inhibition of growth at 0.25 µg/mL: 100%
